The results in this text go back to publication PMC11495195 (Drug Design, Development and Therapy, 2024).

The structures appear in SMILES notation.

A short description of data set [1]: Body weight and side-effects in H1299 xenograft mice. The format is in vivo. The conditions noted are these: 6 mg/kg intraperitoneal; for body weight change: after 21 days of administration. The procedure, abridged:
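Female BALB/c nude mice, 5 weeks old, kept pathogen-free, received 1.4 × 10^6 NCI-H1299 cells subcutaneously. At about 75 mm3 tumours, mice were randomised (n = 5). Dosing was intraperitoneal at 6 mg/kg: vehicle (2% DMSO, 30% PEG-400, 68% ddH2O) or test compound daily for 21 days, doxorubicin every 3 days. Body weight was weighed every 3 days; mean ± SEM.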

Data set [2] in a line: In vitro liver microsome stability, human. The format is in vitro ADME. The following applies: human liver microsomes; mean ± SD (n = 5). Put shortly: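 Test compound at 20 μM final was incubated with 0.5 mg/mL human or mouse liver microsomes and NADPH in 0.1 M phosphate buffer for 30 min at 37°C. The reaction was quenched with 2 volumes of cold acetonitrile plus internal standard, held overnight at −20°C and centrifuged. Supernatant was analysed by UPLC-MS/MS. 6-Hydroxycoumarin was the positive control; a no-NADPH blank was the negative control.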

For another data set, the target named is PDHK1 (Homo sapiens, UniProt Q15118). Kind of data set: In vitro PDHK activity assay. In kind it is biochemical. The conditions noted are these: read-out: Inhibition% at 10 µM, PDHK1, 10 µM; mean ± SD (n = 5).
Sequence of PDHK1 (Q15118 29-436): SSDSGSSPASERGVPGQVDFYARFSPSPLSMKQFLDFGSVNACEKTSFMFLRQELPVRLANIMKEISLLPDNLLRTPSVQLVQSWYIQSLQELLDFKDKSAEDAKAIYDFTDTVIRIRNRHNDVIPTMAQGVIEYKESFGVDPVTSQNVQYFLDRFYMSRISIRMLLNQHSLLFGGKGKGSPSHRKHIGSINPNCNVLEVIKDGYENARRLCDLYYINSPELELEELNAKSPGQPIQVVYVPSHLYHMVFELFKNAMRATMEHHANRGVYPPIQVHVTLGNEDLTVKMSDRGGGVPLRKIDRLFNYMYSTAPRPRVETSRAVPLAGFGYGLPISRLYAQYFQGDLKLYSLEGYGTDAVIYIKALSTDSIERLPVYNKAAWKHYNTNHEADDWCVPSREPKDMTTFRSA

Consider `CC(C)Oc1ccc(S(=O)(=O)c2ccc(Oc3cc(OCC(N)=O)c(C(=O)C(Cl)Cl)cc3[N+](=O)[O-])cc2)cc1` [Compound 32, 2-(2-(2,2-Dichloroacetyl)-5-(4-((4-isopropoxyphenyl)sulfonyl)phenoxy)-4-nitrophenoxy)acetamide], for which, in data set [1] (21 days), the other side-effects result is given as “No other side-effects were observed”. Also, the body weight change entry in data set [1] is listed as “decreased very little”. Besides, in data set [2], the “CLint” value worked out at 29.7 µL/min/mg.

Regarding `COc1cccc2c1C(=O)c1c(O)c3c(c(O)c1C2=O)C[C@@](O)(C(=O)CO)C[C@@H]3O[C@H]1C[C@H](N)[C@H](O)[C@H](C)O1` [DOX, doxorubicin, reference compound], the body weight change result in data set [1] is recorded as “significant body weight loss”.

As to `O=C1c2ccccc2C(=O)c2c(Oc3ccc(C(=O)C(Cl)Cl)cc3[N+](=O)[O-])cccc21` [Compound 18, 1-(4-(2,2-Dichloroacetyl)-2-nitrophenoxy)anthracene-9,10-dione], the inhibition at 10 µM on PDHK1 was 26.5 to 30.1%.

In general, inhibition refers to the relative decrease from the control value, in per cent.
